Measured values published in ChEMBL document CHEMBL2034843, “3α-Hydroxymasticadienonic acid as an antiproliferative agent that impairs mitochondrial functions” (J Nat Prod, 2012).
Activity calls are given as the source filed them. No cut-off for these calls is given here.

Key:
Rattus norvegicus [1] = species on record: Rattus norvegicus; test: Induction of mitochondrial dysfunction in rat liver mitochondria assessed as decrease in mitochondrial redox level at 10 uM after 15 mins by absorption spectrophotometric analysis in presence of 50 uM Ca2+; type: functional; design: scale not given: the % may be the effect or the level left
Method in brief: (§1)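 Mitochondrial protein thiol oxidation assayed per Santos et al. after 15 min incubation of rat liver mitochondria (1 mg protein/mL, 20 °C, succinate/rotenone standard medium). Results as % reduced thiols, mean ± SD, four independent experiments.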

HepG2 = test: Cytotoxicity against human HepG2 cells after 72 hrs by trypan blue assay; type: functional, cell-based; conditions: HepG2, 72 h
Method in brief: (§2)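 Cells seeded at 4 × 10^4 per well, grown 24 h, then given fresh medium with a range of concentrations and kept a further 72 h at 37 °C in 5% CO2. Viability was read by trypan blue count. IC50 is the concentration giving 50% fewer cells than control cultures, as mean ± SD of at least four experiments. HeLa were grown in F-12 with 10% heat-inactivated FCS; A-431 and HepG2 in DMEM with 10% FBS.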

Rattus norvegicus [2] = species on record: Rattus norvegicus; test: Induction of mitochondrial dysfunction in rat liver mitochondria assessed as decrease in membrane potential at 5 uM by spectrophotometric analysis in presence of 50 uM Ca2+; type: functional; conditions: TDE = time-dependent effect
Method in brief: (§3)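 Membrane potential (ΔΨ) derived from TPP+ distribution across the inner membrane, measured with a TPP+-selective electrode. Ca2+ 50 μM where indicated; cyclosporin A 1 μM where indicated.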

Rattus norvegicus [3] = species on record: Rattus norvegicus; test: Induction of mitochondrial dysfunction in rat liver mitochondria assessed as decrease in membrane potential at 1 uM by spectrophotometric analysis in presence of 50 uM Ca2+; type: functional; conditions: in the assay text read “TPP+-selective electrode” for “spectrophotometric analysis”, TDE = time-dependent effect; method in brief: as §3
A-431 = test: Cytotoxicity against human A431cells after 72 hrs by trypan blue assay; type: functional, cell-based; conditions: A-431, 72 h; method in brief: as §2
Rattus norvegicus [4] = species on record: Rattus norvegicus; test: Induction of mitochondrial dysfunction in rat liver mitochondria assessed as Ca2+ accumulation at 10 uM after 1 to 2 mins by spectrophotometric analysis; type: functional
Method in brief: (§4)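 Ca2+ movements in rat liver mitochondria (1 mg protein/mL, 20 °C, succinate/rotenone medium) exposed to 70 μM Ca2+; Ca2+ in mitochondrial pellets measured by atomic absorption spectroscopy, uptake expressed per mg protein.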

Rattus norvegicus [5] = species on record: Rattus norvegicus; test: Induction of mitochondrial bioenergetics dysfunction in rat liver mitochondria assessed as decrease in respiratory control index at 50 uM by using clark electrode; type: functional
Method in brief: (§5)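 Isolated rat liver mitochondria (1 mg protein/mL), 20 °C, sucrose/HEPES pH 7.4 medium with 5 mM succinate plus 1.25 μM rotenone and 1 mM phosphate. O2 uptake followed with a Clark electrode; 300 μM ADP added to start state 3. RCI = V3/V4 (state 3 over state 4 rate). Five experiments.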

HeLa = test: Cytotoxicity against human HeLa cells after 72 hrs by trypan blue assay; type: functional, cell-based; method in brief: as §2
Rattus norvegicus [6] = species on record: Rattus norvegicus; test: Hepatoprotective activity in rat liver mitochondria assessed as change in mitochondrial pyridine nucleotide redox level at 100 uM after 15 mins by fluorometric analysis in presence of Ca2+
Rattus norvegicus [7] = species on record: Rattus norvegicus; test: Induction of mitochondrial dysfunction in rat liver mitochondria assessed as cytochrome c release at 10 uM after 15 mins by Western blot analysis; type: functional
Method in brief: (§6)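 Mitochondria (1 mg protein/mL) held 15 min at 20 °C in standard succinate/rotenone medium with or without Ca2+, then centrifuged 13000g, 10 min, 4 °C. Supernatants concentrated, resolved by SDS-PAGE (15% for cyt c, 10% for AIF) and immunoblotted with mouse anti-cyt c or rabbit anti-AIF.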

Rattus norvegicus [8] = species on record: Rattus norvegicus; test: Induction of mitochondrial dysfunction in rat liver mitochondria assessed as increase in colloid-osmotic swelling at 10 uM by spectrophotometric analysis in presence of 50 uM Ca2+ and N-ethylmaleimide; type: functional
Method in brief: (§7)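 Swelling read as the 540 nm absorbance decrease in succinate-energized rat liver mitochondria (1 mg protein/mL, 20 °C, pH 7.4 sucrose/HEPES medium) with 50 μM Ca2+. Added agents where indicated: 1 μM CsA, 5 μM bongkrekic acid, 1 mM ADP, 2 μM ruthenium red, 10 μM NEM, 1 mM DTE. At least five repeats.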

Rattus norvegicus [9] = species on record: Rattus norvegicus; test: Induction of mitochondrial dysfunction in rat liver mitochondria assessed as decrease in mitochondrial redox level at 10 uM after 15 mins by absorption spectrophotometric analysis; type: functional; design: scale not given: the % may be the effect or the level left; method in brief: as §1
Rattus norvegicus [10] = species on record: Rattus norvegicus; test: Induction of mitochondrial dysfunction in Ca2+-stimulated rat liver mitochondria assessed as decrease in mitochondrial redox level at 10 uM after 15 mins by absorption spectrophotometric analysis in presence of ADP; type: functional; method in brief: as §1
Rattus norvegicus [11] = species on record: Rattus norvegicus; test: Induction of mitochondrial dysfunction in rat liver mitochondria assessed as increase in colloid-osmotic swelling at 100 uM by spectrophotometric analysis in presence of 50 uM Ca2+; type: functional
Method in brief: (§8)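 Absorbance change at 540 nm of rat liver mitochondrial suspensions (1 mg protein/mL, 20 °C, succinate/rotenone energized, 250 mM sucrose, 10 mM HEPES pH 7.4, 1 mM phosphate); a fall in absorbance taken as swelling. Ca2+ at 50, 70 or 90 μM as specified, or omitted. Runs repeated at least four times.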

Rattus norvegicus [12] = species on record: Rattus norvegicus; test: Induction of mitochondrial dysfunction in rat liver mitochondria assessed as cytochrome c release at 100 uM after 15 mins by Western blot analysis in presence of Ca2+; type: functional; method in brief: as §6
Rattus norvegicus [13] = species on record: Rattus norvegicus; test: Induction of mitochondrial dysfunction in rat liver mitochondria assessed as decrease in mitochondrial redox level at 100 uM after 15 mins by absorption spectrophotometric analysis; type: functional; design: scale not given: the % may be the effect or the level left; method in brief: as §1
Rattus norvegicus [14] = species on record: Rattus norvegicus; test: Induction of mitochondrial dysfunction in rat liver mitochondria assessed as decrease in membrane potential at 100 uM by spectrophotometric analysis in presence of 1 uM MPT inhibitor cyclosporin A; type: functional; method in brief: as §3
Rattus norvegicus [15] = species on record: Rattus norvegicus; test: Induction of mitochondrial dysfunction in rat liver mitochondria assessed as initial uptake of Ca2+ per mg protein at 100 uM measured immediately by spectrophotometric analysis; type: functional; method in brief: as §4
Rattus norvegicus [16] = species on record: Rattus norvegicus; test: Induction of mitochondrial dysfunction in Ca2+-stimulated rat liver mitochondria assessed as decrease in SH mitochondrial redox level at 10 uM after 15 mins by absorption spectrophotometric analysis in presence of dithiothreitol; type: functional; method in brief: as §1
Rattus norvegicus [17] = species on record: Rattus norvegicus; test: Hepatoprotective activity in rat liver assessed as increase in mitochondrial membrane potential at 100 uM by spectrophotometric analysis in presence of 50 uM Ca2+; type: functional; conditions: Mitochondria; method in brief: as §3
Rattus norvegicus [18] = species on record: Rattus norvegicus; test: Induction of mitochondrial bioenergetics dysfunction in rat liver mitochondria assessed as decrease in respiratory control index at 10 uM by using clark electrode; type: functional; method in brief: as §5
Rattus norvegicus [19] = species on record: Rattus norvegicus; test: Induction of mitochondrial dysfunction in rat liver mitochondria assessed as increase in colloid-osmotic swelling at 10 uM by spectrophotometric analysis in presence of 50 uM Ca2+ and cyclosporin A; type: functional; method in brief: as §7
Rattus norvegicus [20] = species on record: Rattus norvegicus; test: Induction of mitochondrial dysfunction in rat liver mitochondria assessed as blockage of Ca2+ release at 100 uM by spectrophotometric analysis; type: functional; conditions: in the assay text read “Ca2+ accumulation” for “Ca2+ release”; method in brief: as §4
Rattus norvegicus [21] = species on record: Rattus norvegicus; test: Induction of mitochondrial dysfunction in rat liver mitochondria assessed as rapid accumulation of Ca2+ at 10 uM by spectrophotometric analysis; type: functional
Method in brief: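 Rat liver mitochondria, isolated by differential centrifugation in sucrose/HEPES/EGTA buffer, were incubated at 1 mg protein/mL and 20 °C. Ca2+ content of mitochondrial pellets was measured by atomic absorption spectroscopy.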

Rattus norvegicus [22] = species on record: Rattus norvegicus; test: Hepatoprotective activity in rat liver mitochondria assessed as inhibition of Ca2+-induced mitochondrial swelling at 100 uM by spectrophotometric analysis; type: functional; method in brief: as §8
Rattus norvegicus [23] = species on record: Rattus norvegicus; test: Induction of mitochondrial bioenergetics dysfunction in rat liver mitochondria assessed as decrease in respiratory control index at 25 uM by using clark electrode; type: functional; method in brief: as §5

C/C(=C/CC[C@H](C)[C@@H]1CC[C@]2(C)C3=CC[C@H]4C(C)(C)[C@H](O)CC[C@]4(C)[C@H]3CC[C@@]12C)C(=O)O was tested, and the Activity (Rattus norvegicus [1]) was 50%, the IC50 (HepG2) was 20.1 µM and the Activity (Rattus norvegicus [2]) was “tde”. The Activity (Rattus norvegicus [3]) was “tde”, the IC50 (A-431) was 40 µM and the Activity (Rattus norvegicus [4]) was “inactive”. The Activity (Rattus norvegicus [5]) was “Active”, the IC50 (HeLa) was 28.9 µM and the Activity (Rattus norvegicus [6]) was “Active”. The Activity (Rattus norvegicus [7]) was “inactive”, the Activity (Rattus norvegicus [8]) was “inactive” and the Activity (Rattus norvegicus [9]) was 20%. The Activity (Rattus norvegicus [10]) was “Active”, the Activity (Rattus norvegicus [11]) was “Active” and the Activity (Rattus norvegicus [12]) was “inactive”. The Activity (Rattus norvegicus [13]) was 25%, the Activity (Rattus norvegicus [14]) was “Active” and the Activity (Rattus norvegicus [15]) was 20 nmol. For the same compound, the Activity (Rattus norvegicus [16]) was “inactive”, the Activity (Rattus norvegicus [17]) was “Active” and the Activity (Rattus norvegicus [18]) was “Active”. The Activity (Rattus norvegicus [19]) was “inactive”, the Activity (Rattus norvegicus [20]) was “Active” and the Activity (Rattus norvegicus [21]) was “Active”. For the same compound, the inhibition (Rattus norvegicus [22]) was “Active” and the Activity (Rattus norvegicus [23]) was “Active”.
